Compounds with a hit are over-represented: about 2.3% of the library has one in this group of screens.
Candida biofilm – kills Candida albicans biofilms; inhibition, % at 6 µM; C. albicans biofilm + clotrimazole, Alamar Blue; AID 834; hit rate 0.14% among 85,000;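 active = inhibition above 20%; inactive = inhibition below 20%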;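 also: preformed 24 hr biofilms exposed to compound for 48 hr; 0% = biofilm without compound and 100% = blank killed by clotrimazole plus chlorhexidine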
RORa activator – activators of human nuclear receptor RORA; activation, % at 10 µM; AID 560; P35398; CHO-K1 Gal4-RORA LBD luciferase reporter, luminescence; percent increase over mock-subtracted basal signal; hit rate 1.5% among 65,000;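 active = activation above the mean of all tested compounds plus 3 SD, cut at about 49% in these data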;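 also: 0% = DMSO-treated RORA cells and 100% = added signal equal to DMSO minus mock-transfected cells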
SF1 activator – SF-1 (human) activation | CHO-K1 Gal4-SF-1 LBD luciferase reporter; % increase over DMSO SF-1-specific signal | activation, % at 10 µM | hit rate 1.9% among 65,000;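 active = activation above the mean activation of all tested compounds plus 3 SD, cut at about 50% in these data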
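Test system: CHO-K1 cells with Gal4–hSF-1 LBD chimera plus Gal4-driven luciferase; Input: 4,000 cells/well; Compound: 10 µM only; Times: 20 h compound treatment, 37 °C; Measured by: steady-glow luciferase luminescence, read after 15 min reagent incubation; Measure: percent activation versus DMSO; Control set: DMSO and mock-transfected background; Replicates: one test per compound.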
JNK3 inh – blocks human JNK3 kinase activity | purified JNK3 kinase activity, HTS | inhibition, % at 8 µM | hit rate 0.61% among 60,000; in the data active = inhibition above about 17%;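 also: 0% = DMSO and 100% = reference inhibitor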
Target sequence (P53779 whole entry, looked up): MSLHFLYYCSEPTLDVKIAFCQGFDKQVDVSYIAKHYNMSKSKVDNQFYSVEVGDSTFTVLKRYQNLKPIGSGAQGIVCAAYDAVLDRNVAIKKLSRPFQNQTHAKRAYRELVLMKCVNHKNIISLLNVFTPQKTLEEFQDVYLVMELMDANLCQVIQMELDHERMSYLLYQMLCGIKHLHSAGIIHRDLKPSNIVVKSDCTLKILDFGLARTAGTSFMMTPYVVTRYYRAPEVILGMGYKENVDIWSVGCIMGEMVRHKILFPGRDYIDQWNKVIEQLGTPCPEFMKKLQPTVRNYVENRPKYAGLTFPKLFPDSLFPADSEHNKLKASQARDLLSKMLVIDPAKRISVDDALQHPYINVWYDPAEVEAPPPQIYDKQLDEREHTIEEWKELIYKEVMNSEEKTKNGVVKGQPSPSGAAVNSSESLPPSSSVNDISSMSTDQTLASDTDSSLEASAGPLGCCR
* hit, by the source's call; · = no result shown.

SMILES	Candida biofilm	RORa activator	SF1 activator	JNK3 inh
CCC(C)(C)n1nnnc1C(c1cccnc1)N1CCN(c2cccc(C(F)(F)F)c2)CC1 (stereo not given)	4	·	·	·
CCCOc1ccc(-c2nc(=S)[nH][nH]2)cc1	-3	·	·	·
Cc1c(C(=O)NCc2ccco2)sc2nc(-c3ccccc3)cn12	14	87*	52*	2
CC1CC(C)CN(S(=O)(=O)c2ccc(F)c(C(=O)Nc3ccc(Cl)cc3F)c2)C1 (stereo not given)	46*	·	·	·
Cn1c(SCc2nc3ccccc3c(=O)[nH]2)nnc1-c1ccco1	9	-8	-3	0
Brc1ccc(-c2nc3ccccc3s2)s1	9	48	54*	5
O=C1C(C=NCc2cccnc2)=C(O)c2ccccc21	6	53*	45	28*
Cc1cc2ncc(-c3ccc(Cl)cc3)c(N)n2n1	4	35	55*	11
Cc1sc(NC(=O)c2ccc(Cl)s2)c(C(N)=O)c1C	-2	66*	101*	4
O=C(c1ccccc1)c1nc[nH]c1C(=O)Nc1ccccn1	9	1	0	18*
O=C(c1cccs1)N1CCC(c2ccccc2)C1 (stereo not given)	6	49*	30	-3
COc1ccc(-c2nnc(SCC#N)o2)cc1	4	6	-17	0
CS(=O)(=O)N(CC(=O)N1CCN(c2ccccc2)CC1)c1ccc(Cl)c(C(F)(F)F)c1	3	·	·	·
COc1ccc(C(=O)NCc2nc3ccccc3[nH]2)cc1OC	-1	0	-1	31*
COc1cccc(NC(=O)c2ccco2)c1	6	54*	27	3
CCOC(=O)C1CCCN(Cc2sccc2C)C1 (stereo not given)	-1	·	·	·
Cc1nc(-c2ccccc2)cc(N2CCCC2)n1	·	-4	-29	-1
CC1(C)CC(=O)C(C=Nc2ccc(O)cc2)=C(O)C1	3	36	51*	-1
Cc1cc(C(=O)Nc2sc3c(c2C#N)CCC(C)C3)no1 (stereo not given)	0	53*	97*	-2
COC(=O)c1ccccc1NC(=O)CN(c1ccc(OC)cc1)S(C)(=O)=O	5	·	·	·
CCOC(=O)N1CCN(C(=O)c2ccccc2-c2ccccc2)CC1	6	17	60*	8
Cc1c(C(=O)N2CCOCC2)sc2nc(-c3ccccc3)cn12	5	58*	82*	0
CCOC(=O)c1sc(C)c2c1NC(C)(c1ccccc1)NC2=O (stereo not given)	5	·	·	·
CC(=O)Nc1ccc(NC(=O)Cn2cnc3c(cnn3C(C)(C)C)c2=O)cc1	5	-8	-1	3
CC(=O)c1c(C)[nH]c(C(=O)OCn2nnc3ccccc3c2=O)c1C	6	-15	3	18*
SMILES	Candida biofilm	RORa activator	SF1 activator	JNK3 inh
C/C(N)=C(/C#N)C(=O)CSc1nnc(-c2ccc(OC(F)F)cc2)o1	1	40	63*	-3
CCOC(=O)c1ccccc1NC(=O)c1cc2sccc2n1C	5	12	-6	-8
Cc1cc(NC(=O)c2cccs2)n(-c2ccccc2)n1	8	·	·	·
COc1ccc(-c2csc(N(CCCN(C)C)C(=O)c3cccs3)n2)cc1	-2	-1	2	11
O=C(COC(=O)c1cc(S(=O)(=O)N2CCOCC2)ccc1O)NCCc1ccccc1	3	·	·	·
Cc1ccccc1OCc1nc(-c2ccc(NC(=O)c3ccco3)cc2)no1	5	58*	28	·
CCOc1ccc(C2CC(=O)NC3=C2C(=O)CCC3)cc1 (stereo not given)	8	6	3	45*
CCC(=O)Nc1cnc(NC(=O)c2cccc(F)c2)cc1C	10	36	32	·
O=C(NCCC1=CCCCC1)c1ccc2c(c1)N(Cc1ccccc1)C(=O)CS2	2	·	·	·
CC(=O)Nc1ccc(C(=O)Nc2ccc3c(c2)OCO3)cc1	6	29	31	0
CN(C)c1ccc(NC(=O)Nc2cccc(Cl)c2)cc1	6	3	64*	-17
c1ccc(-c2cc(N3CCCCCC3)n[nH]2)cc1	4	70*	42	-10
c1ccc(C2Nc3ccccc3-c3nc4ccccc4n32)cc1 (stereo not given)	7	·	·	·
COC(=O)c1ccc(NC(=O)CN(c2ccc(OC)cc2)S(C)(=O)=O)cc1	-1	66*	75*	4
COc1ccc(NC(=O)CN(C)S(=O)(=O)c2cccs2)cc1	2	51*	22	-7
O=C(Nc1cccc(F)c1)c1c(F)c(F)c(F)c(F)c1F	-2	-34	-8	-4

Screens: PubChem, several laboratories
